Assay results reported in ChEMBL document CHEMBL4118130, “Modular synthesis of new C-aryl-nucleosides and their anti-CML activity” (Bioorg Med Chem Lett, 2018).
pIC50: −log10 of the molar value. Activity calls are given as the source filed them. The calls are words filed in the database; no cut-off is given here.

Experiments:
K562 [1] = test: Cytotoxicity in drug sensitive human K562 cells assessed as reduction in cell viability at 10 uM incubated for 48 hrs by XTT assay relative to imatinib; type: functional
K-562R [2] = test: Induction of apoptosis in imatinib-resistant human K562R cells assessed as induction of caspase-3 cleavage after 24 hrs by Western blot method; type: functional, cell-based
In short: (§1)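 Cell lysates were probed by western blot for procaspase 3 and for PARP, its preferred substrate, in K562-S and K562-R cells. Cleavage was scored after 6 h and 24 h of treatment.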

K562 [3] = test: Induction of apoptosis in drug sensitive human K562 cells assessed as induction of PARP cleavage after 6 hrs by Western blot method; type: functional, cell-based; in short: as §1
K562 [4] = test: Induction of apoptosis in drug sensitive human K562 cells assessed as induction of caspase-3 cleavage after 24 hrs by Western blot method; type: functional, cell-based; in short: as §1
K562 [5] = test: Induction of apoptosis in drug sensitive human K562 cells assessed as induction of caspase-3 cleavage after 6 hrs by Western blot method; type: functional, cell-based; in short: as §1
K-562R [6] = test: Cytotoxicity in imatinib-resistant human K562R cells assessed as reduction cell viability incubated for 48 hrs by XTT assay; type: functional, cell-based
In short: (§2)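 K562-S (imatinib-sensitive) or K562-R (imatinib-resistant) CML cells were exposed to a range of concentrations for 48 h. Viability was read by XTT, and the IC50 was derived from the dose-response.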

K-562R [7] = test: Induction of apoptosis in imatinib-resistant human K562R cells assessed as induction of PARP cleavage after 24 hrs by Western blot method; type: functional, cell-based; in short: as §1
K-562R [8] = test: Induction of apoptosis in imatinib-resistant human K562R cells assessed as induction of caspase-3 cleavage after 6 hrs by Western blot method; type: functional, cell-based; in short: as §1
K-562R [9] = test: Induction of apoptosis in imatinib-resistant human K562R cells assessed as induction of PARP cleavage after 6 hrs by Western blot method; type: functional, cell-based; in short: as §1
K-562R [10] = test: Inhibition of autophagy in imatinib-resistant human K562R cells assessed as reduction in LC3-II accumulation by Western blot method; type: functional, cell-based
In short: (§3)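 Western blot of LC3 lipidation and cleavage, scored as conversion of LC3-I to LC3-II, in K562-S and K562-R cells. Untreated cells served as the baseline for LC3-II accumulation.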

K562 [11] = test: Induction of apoptosis in drug sensitive human K562 cells assessed as induction of PARP cleavage after 24 hrs by Western blot method; type: functional, cell-based; in short: as §1
K562 [12] = test: Inhibition of autophagy in drug sensitive human K562 cells assessed as reduction in LC3-II accumulation by Western blot method; type: functional, cell-based; in short: as §3
K562 [13] = test: Potency index, ratio of IC50 for AICAR to IC50 for test compound in drug sensitive human K562 cells assessed as reduction cell viability incubated for 48 hrs by XTT assay; type: functional
K562 [14] = test: Cytotoxicity in drug sensitive human K562 cells assessed as reduction cell viability incubated for 48 hrs by XTT assay; type: functional, cell-based; conditions: for pIC50: K562, 48 h; in short: as §2

| Structure (SMILES) | Activity (K562 [1]) | further results |
| --- | --- | --- |
| COc1ccc(-c2ccccc2)cc1[C@@H]1O[C@H](CO)[C@@H](O)[C@H]1O | Active | – |
| COc1ccc(C#Cc2ccc(C)cc2)cc1[C@@H]1O[C@H](CO)[C@@H](O)[C@H]1O | Active | – |
| COc1ccc(-c2cc3ccccc3s2)cc1[C@@H]1O[C@H](COC(C)=O)[C@@H](OC(C)=O)[C@H]1OC(C)=O | >30 - 80% | Activity (K-562R [2]): inactive; Activity (K562 [3]): inactive; Activity (K562 [4]): inactive; Activity (K562 [5]): inactive; pIC50 (K-562R [6]): 5.54; Activity (K-562R [7]): inactive; Activity (K-562R [8]): inactive; Activity (K-562R [9]): inactive; inhibition (K-562R [10]): Active; Activity (K562 [11]): inactive; inhibition (K562 [12]): Active; Ratio IC50 (K562 [13]): 200; Activity (K562 [14]): Dose-dependent effect; pIC50 (K562 [14]): 5.40 |
| COc1ccc(C#Cc2ccc(F)cc2)cc1[C@@H]1O[C@H](COC(C)=O)[C@@H](OC(C)=O)[C@H]1OC(C)=O | Active | – |
| COc1ccc(-c2ccc3[nH]ccc3c2)cc1[C@@H]1O[C@H](COC(C)=O)[C@@H](OC(C)=O)[C@H]1OC(C)=O | Active | – |
| COc1ccc(C#Cc2ccc(C)cc2)cc1[C@@H]1O[C@H](COC(C)=O)[C@@H](OC(C)=O)[C@H]1OC(C)=O | Active | – |
| COc1ccc(C#Cc2ccccc2)cc1[C@@H]1O[C@H](CO)[C@@H](O)[C@H]1O | Active | – |
| COc1ccc(C#Cc2ccc(F)cc2)cc1[C@@H]1O[C@H](CO)[C@@H](O)[C@H]1O | Active | – |
| COc1ccc(-c2cccn2C)cc1[C@@H]1O[C@H](CO)[C@@H](O)[C@H]1O | Active | – |
| COc1ccc(-c2ccc(C)cc2)cc1[C@@H]1O[C@H](CO)[C@@H](O)[C@H]1O | Active | – |
| COc1ccc(C#Cc2ccsc2)cc1[C@@H]1O[C@H](COC(C)=O)[C@@H](OC(C)=O)[C@H]1OC(C)=O | inactive | – |
| COc1ccc(C#Cc2ccccc2)cc1[C@@H]1O[C@H](COC(C)=O)[C@@H](OC(C)=O)[C@H]1OC(C)=O | inactive | – |
| COc1ccc(-c2ccco2)cc1[C@@H]1O[C@H](CO)[C@@H](O)[C@H]1O | Active | – |
| COc1ccc(-c2cccs2)cc1[C@@H]1O[C@H](CO)[C@@H](O)[C@H]1O | Active | – |
| COc1ccc(-c2ccc3[nH]ccc3c2)cc1[C@@H]1O[C@H](CO)[C@@H](O)[C@H]1O | Active | – |
| COc1ccc(-c2cccn2C)cc1[C@@H]1O[C@H](COC(C)=O)[C@@H](OC(C)=O)[C@H]1OC(C)=O | Active | – |
| COc1ccc(-c2cccc3ccccc23)cc1[C@@H]1O[C@H](CO)[C@@H](O)[C@H]1O | Active | – |
| COc1ccc(C#Cc2ccc(OC)c([C@@H]3O[C@H](COC(C)=O)[C@@H](OC(C)=O)[C@H]3OC(C)=O)c2)cc1 | >30% | – |
| COc1ccc(-c2ccc(C)cc2)cc1[C@@H]1O[C@H](COC(C)=O)[C@@H](OC(C)=O)[C@H]1OC(C)=O | Active | – |
| COc1ccc(-c2ccccc2)cc1[C@@H]1O[C@H](COC(C)=O)[C@@H](OC(C)=O)[C@H]1OC(C)=O | Active | – |
| COc1ccc(-c2cc3ccccc3s2)cc1[C@@H]1O[C@H](CO)[C@@H](O)[C@H]1O | 16% | – |
| COc1ccc(-c2ccco2)cc1[C@@H]1O[C@H](COC(C)=O)[C@@H](OC(C)=O)[C@H]1OC(C)=O | Active | – |
| Cc1ccc(NC(=O)c2ccc(CN3CCN(C)CC3)cc2)cc1Nc1nccc(-c2cccnc2)n1 [IMATINIB] | – | pIC50 (K-562R [6]): < 4.30; pIC50 (K562 [14]): 5.96 |
| COc1ccc(C#Cc2ccc(OC)c([C@@H]3O[C@H](CO)[C@@H](O)[C@H]3O)c2)cc1 | Active | – |
| COc1ccc(C#Cc2ccsc2)cc1[C@@H]1O[C@H](CO)[C@@H](O)[C@H]1O | Active | – |
| NC(=O)c1ncn([C@@H]2O[C@H](CO)[C@@H](O)[C@H]2O)c1N [ACADESINE] | – | pIC50 (K-562R [6]): 3.10 |
| COc1ccc(-c2cccs2)cc1[C@@H]1O[C@H](COC(C)=O)[C@@H](OC(C)=O)[C@H]1OC(C)=O | >30% | – |
| COc1ccc(-c2cccc3ccccc23)cc1[C@@H]1O[C@H](COC(C)=O)[C@@H](OC(C)=O)[C@H]1OC(C)=O | >30% | – |
